Measurements reported in PMC4245176 (Journal of Chemical Information and Modeling, 2014).
Entries after “also recorded” stand apart in the source; their conditions may differ.

Legend:
[1] = test system: HIV-1_89BZ167; assay: PBMC-based HIV-1 replication assay; format: cell-based; settings: HIV-1 replication in primary human PBMCs
Method in brief: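 Fresh human PBMCs from HIV-1/HBV-seronegative donors were stimulated with 4 μg/mL PHA for 48–72 h and kept in 20 U/mL rhIL-2. Cells from ≥2 donors were pooled at 5 × 10^4 cells/well and infected with 89BZ167 (subtype B, CXCR4-tropic) at MOI ≅0.1 with nine compound concentrations (triplicate wells) for 7 days. Supernatant RT activity gave infection as % of compound-free control, from which IC50 was derived.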

[2] = test system: peripheral blood mononuclear cells (PBMCs); assay: MTS cytotoxicity assay in PBMCs; format: cell-based, human; settings: up to the highest test concentration of 100 μM
Method in brief: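 Cytotoxicity was read by MTS addition alongside the 7-day HIV-1 infection of pooled PHA/IL-2-stimulated human PBMCs (5 × 10^4 cells/well, nine compound concentrations, triplicate wells). The maximum concentration tested was 100 μM. CC50 is the half-maximal cytotoxic concentration. TI = CC50/IC50, with IC50 taken from the RT-based antiviral readout against 89BZ167.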

[3] = target: HIV-1NL4-3 CA protein (Human immunodeficiency virus type 1 group M subtype B, UniProt P12493); assay: SPR direct binding to immobilized CA
Method in brief: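 CA was amine-coupled at 100 μg/mL in sodium acetate pH 4.5 onto an EDC/sulfo-NHS-activated GLH chip, with a nonspecific-antibody reference surface. A 10 mM DMSO stock of test compound was serially diluted 2-fold to 18.75–300 μM in PBS-T pH 7.4 with 5% DMSO. One-shot kinetics ran at 100 μL/min, 2 min association and 2 min dissociation. Buffer and reference responses were subtracted, and data were fitted to a 1:1 model.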

[4] = target: HIV-1 CA Ile37Ala (Human immunodeficiency virus type 1 group M subtype B, UniProt P12493, I169A); assay: SPR binding site analysis, mutant CA; settings: 50 μM compound, equilibrium response normalized to theoretical Rmax
Method in brief: (§1)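 Wild-type and Ala-mutant CA were amine-coupled to a GLH chip at 100 μg/mL in sodium acetate pH 4.5, after EDC (0.2 M)/sulfo-NHS (0.05 M) activation for 5 min at 25 °C, then capped with 1 M ethanolamine pH 8.0. Test compound was injected at 100 μL/min with a 2 min association. Rmax assumed 1:1 per surface. Responses from 12 replicate injections per surface were analysed.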

[5] = target: HIV-1 CA Lys170Ala (Human immunodeficiency virus type 1 group M subtype B, UniProt P12493, K302A); assay: SPR binding site analysis, mutant CA; settings: 50 μM compound, equilibrium response normalized to theoretical Rmax
Method in brief: as §1

[6] = target: HIV-1 CA Asn139Ala (Human immunodeficiency virus type 1 group M subtype B, UniProt P12493, N271A); assay: SPR binding site analysis, mutant CA; settings: 50 μM compound, equilibrium response normalized to theoretical Rmax
Method in brief: as §1

[7] = target: HIV-1 CA Gln179Ala (Human immunodeficiency virus type 1 group M subtype B, UniProt P12493, Q311A); assay: SPR binding site analysis, mutant CA; settings: 50 μM compound, equilibrium response normalized to theoretical Rmax
Method in brief: as §1

[8] = target: HIV-1 CA Ser41Ala (Human immunodeficiency virus type 1 group M subtype B, UniProt P12493, S173A); assay: SPR binding site analysis, mutant CA; settings: 50 μM compound, equilibrium response normalized to theoretical Rmax
Method in brief: as §1

[9] = target: HIV-1 CA Pro38Ala (Human immunodeficiency virus type 1 group M subtype B, UniProt P12493, P170A); assay: SPR binding site analysis, mutant CA; settings: 50 μM compound, equilibrium response normalized to theoretical Rmax
Method in brief: as §1

[10] = target: HIV-1 CA Arg173Ala (Human immunodeficiency virus type 1 group M subtype B, UniProt P12493, R305A); assay: SPR binding site analysis, mutant CA; settings: 50 μM compound, equilibrium response normalized to theoretical Rmax
Method in brief: as §1

In the case of O=[N+]([O-])c1cccc(-c2nc3c4cc(I)ccc4c4ccccc4c3[nH]2)c1 [Compound 34, 5-iodo-2-(3-nitrophenyl)-1H-phenanthro[9,10-d]imidazole], the “improvement in antiviral potency over I-XW-053 (compound 1)” value [1] is reported as 11 fold, the “toxicity / viability of PBMCs” value [2] is reported as “no toxicity; also recorded: not toxic” and the Kd [3] is reported as 11.8 ± 4.7 µM. The “effect of mutation on compound binding versus wild-type CA” value [4] was “no effect”, the “effect of mutation on compound binding versus wild-type CA” value [5] was “loss of favorable interactions; also recorded: major effect” and the “effect of mutation on compound binding versus wild-type CA” value [6] was “no effect”. The “effect of mutation on compound binding versus wild-type CA” value [7] was “loss of favorable interactions”, the “effect of mutation on compound binding versus wild-type CA” value [8] was “loss of favorable interactions” and the “effect of mutation on compound binding versus wild-type CA” value [9] was “increase the interaction”. For the same compound, the “effect of mutation on compound binding versus wild-type CA” value [10] was “increase the interaction”.
